ROMK primary: modulates human ROMK potassium channel activity. P48048. Tet-inducible ROMK, thallium flux fluorescence; actives lie on both sides. B-score at 10 µM. actives 2% (n = 130,000). AID 1918;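 active means signal ratio slope over the read window, or its plate-corrected B-score, at least 3 SD from the plate mean, either direction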;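 further: B-score of the F/F0 ratio slope over 7 to 12 s after thallium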
Target sequence (P48048 whole entry, looked up): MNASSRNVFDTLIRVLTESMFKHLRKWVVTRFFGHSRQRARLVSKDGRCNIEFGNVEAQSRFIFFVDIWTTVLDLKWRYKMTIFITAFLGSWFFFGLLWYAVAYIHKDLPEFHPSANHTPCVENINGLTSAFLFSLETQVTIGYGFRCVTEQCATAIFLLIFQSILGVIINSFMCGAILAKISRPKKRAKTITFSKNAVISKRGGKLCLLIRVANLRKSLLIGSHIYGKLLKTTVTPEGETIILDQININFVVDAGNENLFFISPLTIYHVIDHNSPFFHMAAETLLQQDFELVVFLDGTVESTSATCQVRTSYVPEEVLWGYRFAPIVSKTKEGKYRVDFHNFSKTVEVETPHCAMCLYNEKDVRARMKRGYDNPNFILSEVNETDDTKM
Pf gamet viab: inhibitors of late stage P. falciparum gametocyte viability; P. falciparum stage V gametocytes, ATP luminescence, 24 h; inhibition, % at 10.9 µM; actives 0.065% (n = 150,000);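 active means inhibition above the mean plus 3 SD of compounds within the control limits, set per campaign, cut at about 38% in these data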
Calb biofilm kill: mixtures killing C. albicans biofilm; C. albicans biofilm persisters + clotrimazole, fluorescence viability; primary screen in compound mixtures of four per well; inhibition, % at 7.6 µM; actives 0.02% (n = 120,000); AID 1242;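 active means inhibition above 30.3% in the primary screen of four-compound pools, then above 30% when the compound was retested; inconclusive means passed the primary limit but could not be retested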;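 further: compounds exposed to preformed 24 h biofilms for 48 h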
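System: C. albicans CAF4-2 wild-type biofilms; Medium: RPMI/MOPS medium, pH 7.0; Reagent: Clotrimazole, 50 µg/mL; Times: biofilm formation 24 h, compound exposure 48 h, 37 °C; Detection: 2-h Alamar Blue fluorescence, 535/590 nm excitation/emission; Evaluation: percent inhibition of biofilm viability.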
ROMK hit retest: confirmation of human ROMK potassium channel modulators | AID 1917 | normalized thallium flux (F/F0 slope) at 10 µM | shares compounds with ROMK primary | actives 54% (n = 3,000) | ROMK thallium flux, fluorescence ratio; stronger effect = lower value;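 active means Flux at 10 µM at least 3 SD below or above vehicle control mean in one or both replicates; inconclusive means no clear call, values can overlap the other calls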
Large screens that a line does not name were inactive (follow-up assays come after a bar, where shown). Only a selection was taken, and hits are over-represented in it overall.

COc1ccc(-n2cccc2C=O)cc1	none (no result: Pf gamet viab)
Cc1ccc2[nH]c3c(NCc4ccco4)ncnc3c2c1	ROMK primary -3.4 (no result: Calb biofilm kill) | ROMK hit retest 0.065
Cc1c(N2C(=O)/C(=C\C3CC=CCC3)SC2=S)c(=O)n(-c2ccccc2)n1C (centres undefined)	ROMK primary -6.6 | ROMK hit retest 0.038
CCn1c(=S)[nH]c2sc3c(c2c1=O)CCCC3	none (no result: ROMK primary, Calb biofilm kill)
O=C(CSc1c2c(nc3cc(Cl)ccc13)CCCC2)NCCCN1CCOCC1	ROMK primary -1.8 | ROMK hit retest inactive
Cc1ccc(/C=C2/NC(=O)N(c3ccccc3)C2=O)o1	none (no result: ROMK primary, Calb biofilm kill)
COc1ccc2oc(=O)c(-c3nc(C)cs3)cc2c1	ROMK primary -5.1 (no result: Calb biofilm kill) | ROMK hit retest inactive
CCc1nnc(NC(=O)C2CCN(c3nc(C)cc(C)n3)CC2)s1	ROMK primary 2.2 (no result: Calb biofilm kill) | ROMK hit retest inactive
C=CCN(CC=C)S(=O)(=O)c1ccc(NC(=S)NC(=O)/C=C/c2ccc(C)cc2)cc1	ROMK primary 1.7 (no result: Calb biofilm kill) | ROMK hit retest inactive
COc1ccc(CCCC(=O)Nc2ccc(F)cc2)cc1	none (no result: ROMK primary)
O=C(Cc1nc2ccccc2[nH]1)c1cccc([N+](=O)[O-])c1	none (no result: ROMK primary) | ROMK hit retest inconclusive
Cn1c(/C(C#N)=C/c2ccc(O)cc2)nc2ccccc21	none (no result: ROMK primary)
Cc1ccc(S(=O)(=O)CCN2C=CC(C(F)(F)F)=NCC2)cc1	none (no result: ROMK primary)
CC1(C)NC(=O)N(CC(O)COc2ccc(-c3ccccc3)cc2)C1=O (centres undefined)	none (no result: Calb biofilm kill)
Fc1ccc(NC(=S)NCc2cccnc2)cc1	none
C(#Cc1ccccc1)C[N+]1(CC#Cc2ccccc2)CCCCC1	none
O=C1c2cccc3c(N4CCCCC4)ccc(c23)C(=O)N1c1ccccc1O	ROMK primary -5.2 | ROMK hit retest 0.051
COc1ccc(NC(=O)C2CC(c3ccccc3O)=NO2)cc1OC (centres undefined)	none (no result: ROMK primary, Calb biofilm kill)
O=C1c2cccc3cccc(c23)C(=O)N1c1ccc(O)cc1	none (no result: ROMK primary, Calb biofilm kill)
CC1CN(C(=O)c2ccccc2)c2ccccc2NC1=O (centres undefined)	ROMK primary -1.5 | ROMK hit retest inactive
Cc1ccc(C2=NN(C(=O)CCC(=O)O)C(c3cccs3)C2)cc1 (centres undefined)	none
CN1CCN(c2nc(-c3cccnc3)nc3ccccc23)CC1	none (no result: Calb biofilm kill)
CC(=O)N(Cc1nc2sc(C)c(C)c2c(=O)[nH]1)C1CCCC1	none (no result: Pf gamet viab)
Cc1cc(=O)oc(C)c1C(=O)NC1CCCCCCC1	none
Oc1c(C=NCc2ccc(F)cc2)[nH]c2ccc(Br)c(Cl)c12	ROMK primary -5.2 (no result: Calb biofilm kill) | ROMK hit retest 0.047
CC1(C)NC(=O)N(CC(O)COc2ccc(-c3ccc(C#N)cc3)cc2)C1=O (centres undefined)	ROMK primary 19 (no result: Pf gamet viab, Calb biofilm kill) | ROMK hit retest inactive
COC(=O)N/N=C\c1ccc(-c2cc(Cl)c(Cl)cc2Cl)o1	none (no result: Pf gamet viab)
CCCCNC(=O)c1ccc(CS(=O)(=O)c2cccc(C(F)(F)F)c2)o1	none (no result: ROMK primary, Calb biofilm kill)
Cc1cc(C)cc(Nc2ncnc3nc[nH]c23)c1	none
CCCCN(C(C)=O)c1c(N)n(CCC)c(=O)n(CC(=O)Nc2cc(Cl)cc(Cl)c2)c1=O	none
COC(=O)c1ccc(NC(=O)CCN2CCOCC2)cc1	none (no result: ROMK primary, Calb biofilm kill)
Cc1ccc(C)c(NS(=O)(=O)c2cc(C(=O)N3CCCC3)ccc2Cl)c1	none
Cc1ccc(S(N)(=O)=O)cc1NC(=O)c1ccc2c3c(cccc13)CC2	none (no result: ROMK primary, Calb biofilm kill)
C/C(N)=C(/C#N)C(=O)CSc1nc2ccccc2c(=O)n1Cc1ccc(C)cc1	none
CN(C)c1cccc(NC(=O)c2ccco2)c1	ROMK primary 2.6 | ROMK hit retest inactive
CC(C)CC(=O)c1c(O)c(C=O)c(O)c2c1O[C@@]1(C)[C@@H](C2)C[C@H]2C[C@@H]1C2(C)C	none (no result: ROMK primary, Calb biofilm kill)
CN(C)CCNC(=O)c1ccc(Sc2ccc(Br)cc2)c([N+](=O)[O-])c1	ROMK primary -2.8 | ROMK hit retest 0.063
CCNS(=O)(=O)c1ccc(NC(=O)Cc2ccc(F)cc2)cc1	none (no result: ROMK primary, Calb biofilm kill)
Cc1ccc(/C=C2\SC(N3CCCC3)=NC2=O)cc1	none (no result: Pf gamet viab)
O=C1CC(c2ccc(OCCCCCOc3ccc(C4CC(=O)NC4=O)cc3)cc2)C(=O)N1 (centres undefined)	ROMK primary -3.5 | ROMK hit retest 0.06
CCCn1c(CCC(=O)O)nc2cc(S(N)(=O)=O)ccc21	none (no result: ROMK primary)
Cc1ccc(Cl)cc1NC(=O)N(C)CCO	none (no result: ROMK primary, Pf gamet viab)
CC(C)N1CCC(N2CCN(Cc3ccc(-c4ccc(Cl)cc4)o3)CC2CCO)CC1 (centres undefined)	ROMK primary -3.7 | ROMK hit retest 0.064
CCOc1cc(/C=C2\NC(=S)N(c3c(C)n(C)n(-c4ccccc4)c3=O)C2=O)ccc1O	none (no result: ROMK primary)
N=c1sccn1CC(=O)N1N=C(c2ccc(Cl)cc2)CC1c1ccco1 (centres undefined)	ROMK primary -3.2 (no result: Pf gamet viab) | ROMK hit retest 0.064
CC(C)c1cccc(-c2ccc3c(c2)S(=O)(=O)c2cccc(C(=O)NC4CCCC4)c2C3=O)c1	none (no result: ROMK primary, Calb biofilm kill)
CCOc1ccc(/C=C(\C#N)C(=O)Nc2cccnc2)cc1	none (no result: ROMK primary)
O=S1(=O)CCC(N=Cc2cc(Br)ccc2O)C1 (centres undefined)	none (no result: Calb biofilm kill) | ROMK hit retest 0.1
Nc1ccc(C(=O)NC23CC4CC(CC(C4)C2)C3)cc1	none (no result: ROMK primary, Calb biofilm kill)
COc1cc(C)c(Cl)c(C)c1S(=O)(=O)NC1CC(C)(C)NC(C)(C)C1	ROMK primary -2.6 | ROMK hit retest 0.053
O=C(Nc1ccccc1)C(Cl)C(=O)c1ccccc1 (centres undefined)	none (no result: ROMK primary, Calb biofilm kill)
CCC(C)NC(=O)c1ccc(CN2CCc3ccccc3C2)cc1 (centres undefined)	none (no result: ROMK primary, Calb biofilm kill)
CC(c1ccccc1)N1C(=O)CC(Sc2ncccc2C(=O)O)C1=O (centres undefined)	ROMK primary 0.9 (no result: Calb biofilm kill) | ROMK hit retest inactive
Cc1cccc(N2C(=O)CC(N3CCN(Cc4ccc(Cl)cc4)CC3)C2=O)c1 (centres undefined)	none (no result: Calb biofilm kill) | ROMK hit retest inconclusive
CCCCN(C(=O)Cn1ncc(Cl)c(Cl)c1=O)c1c(N)n(CC(C)C)c(=O)[nH]c1=O	none (no result: ROMK primary, Pf gamet viab)
O=C(N1CCN(c2ncccn2)CC1)C12CC3CC(CC(C3)C1)C2	none (no result: ROMK primary, Calb biofilm kill)
CCN1C(=O)[C@H]2[C@@H](c3ccc(-c4ccc(Cl)c(Cl)c4)c(OC)c3)N[C@@](Cc3ccccc3)(C(=O)OC)[C@H]2C1=O	none (no result: ROMK primary, Calb biofilm kill)
COC1=C(N)C(=O)c2nc(-c3nc(C(=O)O)c(C)c(-c4ccc(OC)c(OC)c4O)c3N)ccc2C1=O	none (no result: ROMK primary, Pf gamet viab) | ROMK hit retest 0.057
Cc1ccc(CN2CCN(/N=C/c3cc(Br)cc(Br)c3O)CC2)cc1	none (no result: Pf gamet viab)
Cc1c(N2C(=O)/C(=C/C3CC=CCC3)SC2=S)c(=O)n(-c2ccccc2)n1C (centres undefined)	none (no result: ROMK primary)
CC(=O)C(Sc1ncnc2c1nnn2-c1ccc(F)cc1)C(=O)N(C)C (centres undefined)	none (no result: ROMK primary, Pf gamet viab, Calb biofilm kill) | ROMK hit retest inactive
CC1(C)Oc2ccccc2OC1(O)c1ccc2ccccc2n1 (centres undefined)	none (no result: ROMK primary, Pf gamet viab) | ROMK hit retest 0.064
CCOc1cccc(/C=C2\NC(=S)N(c3ccccc3)C2=O)c1O	none (no result: ROMK primary, Pf gamet viab) | ROMK hit retest 0.058
Cc1ccc(S(=O)(=O)Nc2ccc(-c3nc4ccc(C)cc4s3)cc2)cc1	none (no result: ROMK primary)
C#CCSc1nnc(C)c(C)n1	none (no result: ROMK primary, Calb biofilm kill)
Cc1nc2cc(NCc3nc4ccccc4n3Cc3ccccc3)ccc2n1C	ROMK primary -5.2 (no result: Pf gamet viab, Calb biofilm kill) | ROMK hit retest 0.061
